From PubChem BioAssay
T cruzi inh: T. cruzi replication inhibition. T. cruzi beta-gal in NIH3T3, luminescence, 90 h. inhibition, % (test concentration not listed). AID 1885. actives 1.4% (n = 300,000);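 active = mean inhibition across valid replicates above about 55%, limit read from the data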;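 also: signal also drops with host cell toxicity which is not excluded here; higher percent means less beta-gal luminescence so fewer parasites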
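Test system: β-gal T. cruzi (Tulahuen C4) inside NIH/3T3 cells / Quantity: 5,000 cells/well / Measured by: luminescence from GalScreen with 0.05% NP40, read after 60 min / Medium: DMEM plus 2% FBS / Measure: parasite load inhibition, % / Reagent: Tulahuen C4 trypomastigotes, 5000/well / Schedule: co-culture of at least 90 h after 3 h attachment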
CSC inhib: cancer stem cell inhibition | inhibition, % at 7.5 µM | actives 1.1% (n = 300,000) | AID 2717 | cancer stem cell-like cells viability, luminescence; in the data active = inhibition above about 75%; tested in HMLE shEcad cells
NALP3 yeast inh: blocks the NALP3 inflammasome reconstituted in yeast; Yeast reconstituted NLRP3/ASC/caspase-1, beta-gal luminescence, 24 h; inhibition, % at 10 µM; actives 0.39% (n = 330,000); AID 2825;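 active = inhibition of 50% or more; inactive = inhibition below 50%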
Calb FLC: C. albicans growth modulation with fluconazole | C. albicans CaCi-2 + fluconazole, Alamar Blue growth, 48 h | growth inhibition, % (no concentration beside the values) | actives 0.57% (n = 300,000);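 active = growth inhibition above about 58% in most replicates, limit read from the data, passing the limit was not always enough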;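 also: all wells also contain fluconazole at 8 µg/ml as a sub-toxic cotreatment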
Beta apoptosis: beta cell apoptosis inhibition; INS-1E cytokine-induced death, ATP luminescence, 48 h; percent of positive-control rescue, neutral wells zero; protection from apoptosis, % (concentration not given with the values); actives 0.8% (n = 300,000);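 active = Every replicate reaches about 75%, or at least half do and their mean reaches it too, limit read from the data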;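 also: higher means more ATP so stronger rescue from cytokine killing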
Mdm2-MdmX inh: human Mdm2/MdmX binding inhibition; SaOS-2 split-luciferase Mdm2/MdmX complementation, luminescence; inhibition, % at 8 µM; actives 3% (n = 330,000); AID 485346;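 active = inhibition of at least 50% at 8 µM in the primary screen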
Target sequence (O15151 whole entry, looked up): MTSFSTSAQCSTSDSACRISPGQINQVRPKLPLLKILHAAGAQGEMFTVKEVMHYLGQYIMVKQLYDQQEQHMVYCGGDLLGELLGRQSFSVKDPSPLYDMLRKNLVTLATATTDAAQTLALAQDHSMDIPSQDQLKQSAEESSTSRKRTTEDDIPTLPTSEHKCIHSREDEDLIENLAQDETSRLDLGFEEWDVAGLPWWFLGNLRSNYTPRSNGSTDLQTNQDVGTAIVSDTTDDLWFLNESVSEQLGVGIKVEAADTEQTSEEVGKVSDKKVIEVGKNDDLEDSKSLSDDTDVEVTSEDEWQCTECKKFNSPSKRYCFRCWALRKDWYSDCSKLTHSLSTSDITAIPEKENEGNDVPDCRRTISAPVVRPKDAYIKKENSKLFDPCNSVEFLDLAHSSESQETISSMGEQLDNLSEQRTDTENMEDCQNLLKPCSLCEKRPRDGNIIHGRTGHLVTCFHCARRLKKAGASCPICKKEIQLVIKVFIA
Target sequence (Q00987 whole entry, looked up): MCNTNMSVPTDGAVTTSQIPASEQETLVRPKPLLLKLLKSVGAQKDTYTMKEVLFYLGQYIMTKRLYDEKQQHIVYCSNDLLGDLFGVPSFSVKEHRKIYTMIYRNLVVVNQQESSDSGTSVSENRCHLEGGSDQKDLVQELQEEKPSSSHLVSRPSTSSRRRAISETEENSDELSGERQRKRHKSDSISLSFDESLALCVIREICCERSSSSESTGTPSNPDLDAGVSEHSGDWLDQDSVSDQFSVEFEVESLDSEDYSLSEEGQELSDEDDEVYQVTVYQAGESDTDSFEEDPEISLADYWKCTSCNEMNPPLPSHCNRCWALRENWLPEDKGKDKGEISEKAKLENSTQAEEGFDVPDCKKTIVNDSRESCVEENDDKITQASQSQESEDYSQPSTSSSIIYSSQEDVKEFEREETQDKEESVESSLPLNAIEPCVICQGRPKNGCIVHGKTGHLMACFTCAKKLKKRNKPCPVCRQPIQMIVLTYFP
Hits are given with their value; i = inactive; ? = inconclusive; nt = no result given. The list is not random: actives were taken first. Their share in the collection is about 5.3%.

SMILES	T cruzi inh	CSC inhib	NALP3 yeast inh	Calb FLC	Beta apoptosis	Mdm2-MdmX inh
COc1ccc(C(=O)C(C)[n+]2ccc(C)c3ccccc32)cc1[N+](=O)[O-] (configuration not stated)	i	i	i	i	i	i
Cc1ccc(SCC(=O)NCC2CCCO2)cc1 (configuration not stated)	i	i	i	i	i	i
C/C(=N\O)c1cc(Cl)cc(Cl)c1O	nt	i	i	77	i	i
Cc1ccc(C(=O)Cn2nnc3c(sc4nc5c(c(-c6ccccc6)c43)CCC5)c2=O)cc1	i	86	i	i	i	i
CC(C)(C)n1nnnc1C(c1cccs1)N1CCCC2(CCCCC2)C1 (configuration not stated)	63	i	i	?	i	i
CC(C)CNC(=O)COC(=O)c1c2c(nc3ccccc13)/C(=C/c1cccs1)CC2	i	i	nt	i	78	nt
c1ccc(-c2cn(-c3ccccc3)c3[n+]2CCS3)cc1	68.1	i	i	i	i	i
COc1ccccc1C(=O)Nc1ccc(Cc2ccncc2)cc1	i	i	i	i	i	i
FC(F)(F)COc1nc(OCC(F)(F)F)nc(N2CCN(c3ccccc3)CC2)n1	nt	i	i	88.5	i	i
O=C(Nc1ccc2c(c1)CCC2)c1cc2ccccc2o1	i	i	i	i	i	i
Cc1ccc(C(=O)Nc2nc(C)c(C(=O)Nc3ccc4c(c3)CCC4)s2)cc1	i	81	i	i	i	i
NC(=O)C1CCCN(C(=O)c2cccc(S(=O)(=O)N(Cc3ccccc3)c3ccccc3)c2)C1 (configuration not stated)	nt	nt	i	nt	i	i
CC1CCCC(C)N1NC(=O)Cc1ccccc1 (configuration not stated)	i	i	i	i	i	i
COc1cc(/C=C(\C#N)c2nc3ccccc3[nH]2)ccc1OC(=O)c1ccco1	i	i	i	i	i	i
CC(COc1cccc2ccccc12)CN1CCN(C)CC1 (configuration not stated)	66.1	i	i	i	i	i
COC(=O)/C=C1\C(=O)N(c2nc3ccc(OC)cc3s2)C(=S)N1c1ccc(F)cc1	i	nt	i	i	i	i
Cc1ccc(C)c(OCCCCn2ccnc2)c1	71	i	i	i	i	i
COc1ccccc1NS(=O)(=O)c1cc(NC(=O)Nc2cccc(C)c2)ccc1N1CCCCC1	60	i	i	i	i	i
O=C(NCCCO)C(=O)Nc1ccc2c(c1)N(S(=O)(=O)c1cccs1)CCC2	i	nt	i	i	i	i
Cn1c(CN2CCCC(C(=O)c3ccc4c(c3)OCO4)C2)nc2ccccc21 (configuration not stated)	72.7	i	i	i	i	i
N#CCC(=O)N/N=C/c1cc(-c2ccccc2)n(-c2ccc(Cl)cc2)c1-c1ccccc1	59.6	i	i	i	108.8	i
O=C(CN1CCN(S(=O)(=O)c2ccc(Br)cc2)CC1)Nc1ccccc1F	i	i	i	i	i	i
CCCn1c(N)c(C(=O)COC(=O)c2c(C)noc2C)c(=O)n(C)c1=O	i	i	i	100	i	i
CN1CCN(C(=O)CNC(=O)Cc2ccc(Cl)cc2)CC1	i	i	i	i	i	i
CN1CCN(Cc2nc3ccccc3c(=O)n2Cc2nc(-c3ccc4ccccc4c3)cs2)CC1	i	99.3	nt	i	i	nt
SMILES	T cruzi inh	CSC inhib	NALP3 yeast inh	Calb FLC	Beta apoptosis	Mdm2-MdmX inh
Cc1cccc(NC(=O)Nc2ccc(Oc3c(F)c(F)c(F)c(F)c3F)cc2)c1	i	i	i	i	i	i
Cc1ccc(NC(=O)C2CSC3(C)CCC(=O)N23)cc1S(=O)(=O)N1CCOCC1 (configuration not stated)	nt	nt	i	nt	i	i
N#Cc1c2ccc(OCC(=O)NCc3ccco3)cc2n2ccccc12	i	i	i	i	i	i
COc1cccc(NC(=O)c2ccc3nc(C)sc3c2)c1	i	i	i	99.1	i	i
CCCNC(=O)c1ccc2nc(-c3ccccc3)c(-c3ccccc3)nc2c1	i	i	i	i	i	i
OCCCn1c(CCNc2nc(-c3ccc(Cl)cc3)cs2)nc2cc(C(F)(F)F)ccc21	i	78.4	i	i	i	i
CCc1ccc(CN2CCCC(CCC(=O)N3CCN(c4ccccn4)CC3)C2)o1 (configuration not stated)	59	i	i	i	i	i
CCOc1ccc2nc(NC(=O)C3CCN(c4cnccn4)CC3)sc2c1	61	i	i	i	i	i
O=C(N/N=C/c1ccc(O)cc1)/C(=C/c1ccccc1)CCO	i	i	i	i	i	i
O=C(Nc1ccccc1)c1nnsc1S(=O)c1ccc(Cl)cc1 (configuration not stated)	i	106.2	i	i	i	i
CCOc1ccc(CN2CCN(S(=O)(=O)c3ccc(NC(C)=O)cc3)CC2)cc1	i	i	i	i	i	i
O=C(Nc1ccc(N2CCOCC2)cc1)c1ccncc1	i	i	i	i	i	i
Cc1ccc2nc3c(c(Nc4ccccc4)c2c1)CCC3	i	i	i	i	i	i
Cc1cccc(N2CCN(C(=O)c3ccc4nc(-c5ccco5)c(-c5ccco5)nc4c3)CC2C)c1 (configuration not stated)	i	i	i	i	i	i
O=C(NCc1ccccc1)c1ccc(C(=O)N(C2CCCCC2)C2CCCCC2)cc1	61	i	i	i	i	i
Cc1ccccc1OCC(=O)Nc1ccccc1N1CCCCC1	i	i	i	i	i	i
COc1c(C)cc(Br)cc1C(=O)Nc1ccc(Cc2ccncc2)cc1	61	i	i	i	i	i
Cc1cccc(CCNC(=O)c2cccc(N3CCCC3=O)c2)c1	i	i	i	i	i	i
CCCC(=O)OCCNc1cc(Sc2nccn2C)c2nonc2c1[N+](=O)[O-]	60.8	i	nt	i	i	nt
Cc1c(Cl)c([N+](=O)[O-])nn1CCCC(=O)N(Cc1ccccc1)Cc1ccccc1	63.9	i	i	i	i	i
Cc1nn(Cc2ccc(F)cc2)c2sc(C(=O)Nc3ccccc3N3CCOCC3)cc12	i	i	i	i	nt	i
Cc1oc(-c2cccc3ccccc23)nc1CN1CCN(c2ncnc3ccccc23)CC1	i	i	i	i	i	i
COc1ccccc1N1CCN(Cc2nc3ccccc3c(=O)n2CC(C)=O)CC1	i	i	i	i	i	i
CC(C)(C)c1ccc(C(=O)NNc2cc(N3CCCCC3)nc(N3CCCCC3)n2)cc1	93	i	i	i	i	i
CN1CCN(/N=C/c2ccc(-c3ccc([N+](=O)[O-])cc3Cl)o2)CC1	58.6	i	i	i	i	i
SMILES	T cruzi inh	CSC inhib	NALP3 yeast inh	Calb FLC	Beta apoptosis	Mdm2-MdmX inh
CS(=O)(=O)NCCSCc1c(Cl)cccc1Cl	75	i	i	i	i	i
CNc1nc(-c2ccc3c(c2)CCN3C(=O)CC(C)(C)C)c(C)s1	i	i	i	i	i	i
O=C(Nc1ccccc1)C1=C[C@@H](c2csc3ccccc23)C[C@@H](OCc2ccc(CO)cc2)O1	i	85.6	i	i	i	i
CCOc1ccc(CN2CCN(Cc3nc4c(s3)CCCC4)CC2CCO)cc1 (configuration not stated)	57	i	i	i	i	i
N/C(=N\OC(=O)c1cccs1)C1(c2ccc(Cl)cc2Cl)CC1	i	i	i	i	i	i
O=C(Nc1cccc(C(F)(F)F)c1)c1cccnc1	i	i	i	117	i	i
